Reference: paper PMC3773863 (Bioorganic & medicinal chemistry letters, 2013)

How the values were obtained:
[1] = molecular target: pure porcine brain tubulin proteins (Sus scrofa, UniProt P02550+P02554); experiment: In vitro tubulin polymerization assay; assay type: biochemical; details: GPEM buffer, 37 °C, absorbance 340 nm
[2] = test system: MDA-MB-435 melanoma cells; experiment: NCI in vitro human tumor cell screen, MDA-MB-435; assay type: cell-based
NCI-H522 cells = experiment: MTT anti-proliferation assay, NCI-H522; assay type: cell-based, human; details: read-out: IC50 proliferation of NCI-H522 cells, 48 h incubation
Procedure, shortened: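 NCI-H522 cells in log-phase growth were exposed at 37 °C to test compound or DMSO vehicle in complete medium for 48 h. They were then given MTT (1 mg/mL in 1X PBS) for 2 h at 37 °C. Absorbance was read at 570 nm and corrected at 630 nm.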

[3] = test system: NCI-H522 non-small cell lung cancer cells; experiment: NCI in vitro human tumor cell screen, NCI-H522; assay type: cell-based
M14 melanoma cells = experiment: NCI in vitro human tumor cell screen, M14; assay type: cell-based
Procedure, shortened: (§1)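 NCI-60 panel screen. GI50 is the log concentration that […]. TGI is the log concentration giving total growth inhibition. LC50 is the log concentration needed to kill 50% of the test population.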

[4] = test system: OVCAR-3 ovarian cancer cells; experiment: NCI in vitro human tumor cell screen, OVCAR-3; assay type: cell-based
Procedure, shortened: as §1

SF-295 CNS cancer cells = experiment: NCI in vitro human tumor cell screen, SF-295; assay type: cell-based
Procedure, shortened: as §1

[5] = test system: Colo205 colon cancer cells; experiment: NCI in vitro human tumor cell screen, Colo205; assay type: cell-based
Procedure, shortened: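 NCI-60 panel screen. GI50 is the log concentration that […]. TGI is the log concentration giving total growth inhibition.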

[6] = test system: RXF 393 renal cancer cells; experiment: NCI in vitro human tumor cell screen, RXF 393; assay type: cell-based
Procedure, shortened: as §1

[7] = test system: DU-145 prostate cancer cells; experiment: NCI in vitro human tumor cell screen, DU-145; assay type: cell-based
Procedure, shortened: as §1

[8] = test system: SK-OV-3 ovarian cancer cells; experiment: NCI in vitro human tumor cell screen, SK-OV-3; assay type: cell-based
Procedure, shortened: as §1

SK-MEL-5 melanoma cells = experiment: NCI in vitro human tumor cell screen, SK-MEL-5; assay type: cell-based
Procedure, shortened: as §1

SR leukemia cells = experiment: NCI in vitro human tumor cell screen, SR; assay type: cell-based
[9] = test system: MDA-MB-468 breast cancer cells; experiment: NCI in vitro human tumor cell screen, MDA-MB-468; assay type: cell-based
Procedure, shortened: as §1

[10] = test system: NCI/ADR-RES ovarian cancer cells; experiment: NCI in vitro human tumor cell screen, NCI/ADR-RES; assay type: cell-based
Procedure, shortened: as §1

[11] = test system: α-tubulin and β-tubulin in NCI-H522 cells; experiment: In vivo tubulin assembly assay; assay type: cell-based, human; details: 24 h, 6h 10, 30, 100 nM, vincristine and paclitaxel 100 nM

Sequence of pure porcine brain tubulin proteins (P02550 whole entry): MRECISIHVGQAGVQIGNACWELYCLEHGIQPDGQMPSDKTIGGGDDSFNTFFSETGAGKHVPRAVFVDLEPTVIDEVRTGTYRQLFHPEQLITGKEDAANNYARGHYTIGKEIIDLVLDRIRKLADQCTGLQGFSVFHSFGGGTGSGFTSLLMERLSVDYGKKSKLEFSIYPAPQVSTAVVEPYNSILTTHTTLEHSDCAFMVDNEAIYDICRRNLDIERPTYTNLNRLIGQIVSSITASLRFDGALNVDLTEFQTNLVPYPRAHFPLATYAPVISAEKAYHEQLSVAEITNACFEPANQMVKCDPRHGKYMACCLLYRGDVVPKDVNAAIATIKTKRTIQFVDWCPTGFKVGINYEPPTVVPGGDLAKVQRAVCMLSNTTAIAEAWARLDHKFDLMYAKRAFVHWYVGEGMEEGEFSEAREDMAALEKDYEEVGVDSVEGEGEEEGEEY
Sequence of pure porcine brain tubulin proteins (P02554 whole entry): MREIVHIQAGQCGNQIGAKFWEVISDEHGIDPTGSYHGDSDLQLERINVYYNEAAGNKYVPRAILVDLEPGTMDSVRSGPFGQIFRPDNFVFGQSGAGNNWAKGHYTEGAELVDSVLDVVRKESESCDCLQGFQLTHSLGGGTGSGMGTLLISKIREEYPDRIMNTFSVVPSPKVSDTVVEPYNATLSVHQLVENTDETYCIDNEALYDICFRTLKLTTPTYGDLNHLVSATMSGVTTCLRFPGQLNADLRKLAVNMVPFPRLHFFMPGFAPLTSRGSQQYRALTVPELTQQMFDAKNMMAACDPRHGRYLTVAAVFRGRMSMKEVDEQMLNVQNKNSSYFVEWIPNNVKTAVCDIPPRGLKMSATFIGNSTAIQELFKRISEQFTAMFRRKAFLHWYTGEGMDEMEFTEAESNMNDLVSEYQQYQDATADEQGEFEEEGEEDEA

Compound: CC[C@]1(O)C[C@H]2CN(CCc3c([nH]c4ccccc34)[C@@](C(=O)OC)(c3cc4c(cc3OC)N(C=O)[C@H]3[C@@](O)(C(=O)OC)[C@H](OC(C)=O)[C@]5(CC)C=CCN6CC[C@]43[C@@H]65)C2)C1 [vincristine]
- effect on tubulin polymerization [1]: inhibited tubulin polymerization

Compound: 2-(3-hydroxy-5-methoxyphenyl)-6-pyrrolidin-1-ylquinolin-4-one [Compound 6h]
- logGI50 [2]: < −8.00
- logTGI [2]: −7.53
- IC50 (NCI-H522 cells): 42.3 ± 1.2 nM
- logGI50 [3]: < −8.00
- logLC50 [3]: −5.41
- logTGI [3]: < −8.00
- logGI50 (M14 melanoma cells): −7.52
- logLC50 (M14 melanoma cells): >−4.00
- logTGI (M14 melanoma cells): −4.80
- logGI50 [4]: −7.63
- logLC50 [4]: −5.19
- logTGI [4]: −7.05
- logGI50 (SF-295 CNS cancer cells): −6.96
- logLC50 (SF-295 CNS cancer cells): >−4.00
- logTGI (SF-295 CNS cancer cells): −4.95
- logGI50 [5]: −7.27
- logTGI [5]: −6.66
- logGI50 [6]: −7.39
- logLC50 [6]: >−4.00
- logTGI [6]: −4.62
- effect on tubulin polymerization [1]: inhibited tubulin polymerization in a concentration-dependent manner
- logGI50 [7]: −7.51
- logLC50 [7]: >−4.00
- logTGI [7]: −6.59
- logGI50 [8]: −7.63
- logLC50 [8]: >−4.00
- logTGI [8]: −4.60
- logGI50 (SK-MEL-5 melanoma cells): −7.61
- logLC50 (SK-MEL-5 melanoma cells): −6.31
- logTGI (SK-MEL-5 melanoma cells): −7.18
- logGI50 (SR leukemia cells): < −8.00
- logLC50 (SR leukemia cells): >−4.00
- logTGI (SR leukemia cells): > −4.00
- logGI50 [9]: −6.58
- logLC50 [9]: >−4.00
- logTGI [9]: −5.70
- logGI50 [10]: −7.21
- logLC50 [10]: >−4.00
- logTGI [10]: −6.29

Compound: CC[C@]1(O)C[C@@H]2CN(CCc3c([nH]c4ccccc34)[C@@](C(=O)OC)(c3cc4c(cc3OC)N(C)[C@H]3[C@@](O)(C(=O)OC)[C@H](OC(C)=O)[C@]5(CC)C=CCN6CC[C@]43[C@@H]65)C2)C1 [vinblastine]
- effect on tubulin polymerization [1]: inhibited tubulin polymerization

Compound: CC(=O)O[C@H]1C(=O)[C@@]2(C)[C@H]([C@H](OC(=O)c3ccccc3)[C@]3(O)C[C@H](OC(=O)[C@H](O)[C@@H](NC(=O)c4ccccc4)c4ccccc4)C(C)=C1C3(C)C)[C@]1(OC(C)=O)CO[C@@H]1C[C@@H]2O [paclitaxel]
- effect on α-tubulin and β-tubulin in the cytoskeletal fraction [11]: caused tubulin polymerization
